Assays:
[1] = biological target: Activin receptor type-1B (Homo sapiens) (UniProt P36896); assay: Inhibition of human ACVR1B (S187 to I505 residues) expressed in bacterial expression system assessed as residual activity at 5 uM by KINOMEscan assay relative to control
[2] = biological target: RAF proto-oncogene serine/threonine-protein kinase (Homo sapiens, UniProt P04049); assay: Inhibition of human RAF1 (I330 to T640 residues) expressed in bacterial expression system assessed as residual activity at 5 uM by KINOMEscan assay relative to control
[3] = biological target: T1, Phosphatidylinositol 4,5-bisphosphate 3-kinase catalytic subunit gamma isoform (Homo sapiens, UniProt P48736); assay: Binding affinity to human PIK3CG (S144 to A1102 residues) expressed in mammalian expression system by KINOMEscan assay
Target sequence in this assay (P48736 whole entry, the tested form may be a part, canonical isoform): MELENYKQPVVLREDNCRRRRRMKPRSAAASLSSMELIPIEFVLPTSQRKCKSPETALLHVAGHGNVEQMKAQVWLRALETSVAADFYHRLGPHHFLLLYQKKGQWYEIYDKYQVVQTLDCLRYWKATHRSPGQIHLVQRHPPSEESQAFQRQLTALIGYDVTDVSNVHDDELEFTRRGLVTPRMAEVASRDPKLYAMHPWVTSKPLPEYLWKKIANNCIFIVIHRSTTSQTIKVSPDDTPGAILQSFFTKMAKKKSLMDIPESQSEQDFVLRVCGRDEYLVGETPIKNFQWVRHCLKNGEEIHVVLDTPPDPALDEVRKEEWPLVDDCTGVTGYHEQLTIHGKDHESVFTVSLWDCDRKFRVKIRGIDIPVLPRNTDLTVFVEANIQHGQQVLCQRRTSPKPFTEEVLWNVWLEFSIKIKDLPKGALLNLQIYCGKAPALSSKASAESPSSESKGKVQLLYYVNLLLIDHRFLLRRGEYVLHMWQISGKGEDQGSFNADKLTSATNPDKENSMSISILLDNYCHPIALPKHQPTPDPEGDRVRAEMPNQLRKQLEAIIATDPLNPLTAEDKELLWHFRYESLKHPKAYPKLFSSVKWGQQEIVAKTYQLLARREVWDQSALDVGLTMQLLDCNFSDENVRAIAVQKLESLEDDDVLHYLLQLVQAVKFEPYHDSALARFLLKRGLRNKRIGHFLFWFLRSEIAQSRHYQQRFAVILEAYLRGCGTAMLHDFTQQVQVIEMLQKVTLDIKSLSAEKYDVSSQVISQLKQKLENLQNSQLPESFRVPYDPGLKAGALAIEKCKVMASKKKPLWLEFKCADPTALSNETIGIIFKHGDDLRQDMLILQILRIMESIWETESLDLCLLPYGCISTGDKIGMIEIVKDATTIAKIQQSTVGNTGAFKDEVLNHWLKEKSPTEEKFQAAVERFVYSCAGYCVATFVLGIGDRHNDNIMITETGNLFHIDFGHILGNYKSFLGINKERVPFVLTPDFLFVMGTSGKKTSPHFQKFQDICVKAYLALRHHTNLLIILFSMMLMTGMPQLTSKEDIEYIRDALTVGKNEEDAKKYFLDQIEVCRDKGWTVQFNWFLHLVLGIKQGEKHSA

[4] = biological target: Bone morphogenetic protein receptor type-2 (Homo sapiens, UniProt Q13873); assay: Binding affinity to human BMPR2 (R179 to Q526 residues) expressed in mammalian expression system by KINOMEscan assay
[5] = biological target: Serine/threonine-protein kinase PAK 4 (Homo sapiens, UniProt O96013); assay: Inhibition of partial length human PAK4 (Q144 to R438 residues) expressed in bacterial expression system assessed as residual activity at 5 uM by KINOMEscan assay relative to control
[6] = biological target: Proto-oncogene tyrosine-protein kinase receptor Ret (Homo sapiens, UniProt P07949); assay: Binding affinity to human RET (E713 to D1014 residues) expressed in bacterial expression system by KINOMEscan assay
[7] = system: SW-620; assay: Cell cycle arrest in human SW620 cells assessed as accumulation at G2-phase at 50 uM after 48 hrs by propidium iodide staining based flow cytometry (reference value: 14.08%); format: functional
[8] = Growth inhibition of human FHC cells after 48 hrs by MTT assay; format: cell-based
[9] = system: HT-29; assay: Induction of apoptosis in human HT-29 cells assessed as necrotic cells at 25 uM after 48 hrs by Annexin-V-FITC/propidium iodide staining based flow cytometry (reference value: 1.6%); format: functional
[10] = system: HT-29; assay: Down regulation of cyclin-B1 expression in human HT-29 cells after 48 hrs by Western blot analysis; format: functional, cell-based
Outline: (§1)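 HT29 or SW620 cells were treated at 0, 25, 50 and 75 μM for 48 h and lysed in RIPA with protease and phosphatase inhibitors. Protein was quantified by BCA. 50 μg lysate was run on 8–15% SDS-PAGE and transferred to PVDF. Blocking was 5% BSA/TBST for 2 h; primary antibodies were applied overnight at 4 °C, then HRP secondary 1 h at room temperature.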

[11] = biological target: Dual specificity mitogen-activated protein kinase kinase 1 (Homo sapiens, UniProt Q02750); assay: Binding affinity to full length human MEK1 (M1 to V393 residues) expressed in mammalian expression system by KINOMEscan assay
[12] = system: SW-620; assay: Cell cycle arrest in human SW620 cells assessed as accumulation at G1-phase at 50 uM after 48 hrs by propidium iodide staining based flow cytometry (reference value: 40.56%); format: functional
[13] = biological target: MAP kinase-interacting serine/threonine-protein kinase 1 (Homo sapiens, UniProt Q9BUB5); assay: Binding affinity to full length human MKNK1 (M1 to L424 residues) expressed in mammalian expression system by KINOMEscan assay
[14] = biological target: Ribosomal protein S6 kinase alpha-3 (Homo sapiens, UniProt P51812); assay: Inhibition of human N-terminal RSK2 kinase domain 1 (M1 to D394 residues) expressed in mammalian expression system assessed as residual activity at 5 uM by KINOMEscan assay relative to control
[15] = system: HT-29; assay: Increase in PTEN expression in human HT-29 cells after 48 hrs by Western blot analysis; format: functional, cell-based; outline: as §1
[16] = biological target: Focal adhesion kinase 1 (Homo sapiens, UniProt Q05397); assay: Inhibition of human FAK (D402 to R696 residues) expressed in bacterial expression system assessed as residual activity at 5 uM by KINOMEscan assay relative to control
[17] = biological target: Tyrosine-protein kinase BTK (Homo sapiens, UniProt Q06187); assay: Inhibition of full length human BTK (M1 to S659 residues) expressed in mammalian expression system assessed as residual activity at 5 uM by KINOMEscan assay relative to control
[18] = biological target: Tyrosine-protein kinase JAK2 (Homo sapiens, UniProt O60674); assay: Inhibition of human JAK2 JH1 catalytic domain (A829 to G1132 residues) expressed in mammalian expression system assessed as residual activity at 5 uM by KINOMEscan assay relative to control
[19] = biological target: Tyrosine-protein kinase ABL1 (Homo sapiens, UniProt P00519); assay: Inhibition of human phosphorylated ABL1 (S229 to K512 residues) expressed in mammalian expression system assessed as residual activity at 5 uM by KINOMEscan assay relative to control
[20] = biological target: Atypical kinase COQ8A, mitochondrial (Homo sapiens, UniProt Q8NI60); assay: Inhibition of […] human ADCK3 (M280 to Q647 residues) expressed in bacterial expression system assessed as residual activity at 5 uM by KINOMEscan assay relative to control
[21] = biological target: T1, Phosphatidylinositol 4,5-bisphosphate 3-kinase catalytic subunit gamma isoform; assay: Inhibition of human PIK3CG (S144 to A1102 residues) expressed in mammalian expression system assessed as residual activity at 5 uM by KINOMEscan assay relative to control
Target sequence in this assay (P48736 whole entry, looked up, the tested form may be a part, canonical isoform): as the sequence (P48736 whole entry, the tested form may be a part, canonical isoform) above

[22] = biological target: Ephrin type-A receptor 2 (Homo sapiens, UniProt P29317); assay: Inhibition of human EPHA2 (T593 to V891 residues) expressed in bacterial expression system assessed as residual activity at 5 uM by KINOMEscan assay relative to control
[23] = system: SW-620; assay: Induction of apoptosis in human SW620 cells assessed as early apoptotic cells at 25 uM after 48 hrs by Annexin-V-FITC/propidium iodide staining based flow cytometry (reference value: 0.4%); format: functional
[24] = biological target: Vascular endothelial growth factor receptor 2 (Homo sapiens, UniProt P35968); assay: Inhibition of human VEGFR2 (R787 to P1253 residues) expressed in mammalian expression system assessed as residual activity at 5 uM by KINOMEscan assay relative to control
[25] = system: HT-29; assay: Upregulation of p53 expression in human HT-29 cells after 48 hrs by Western blot analysis; format: functional, cell-based
[26] = biological target: Mitogen-activated protein kinase 9 (Homo sapiens, UniProt P45984); assay: Binding affinity to full length human JNK2 (M1 to Q382 residues) expressed in mammalian expression system by KINOMEscan assay
[27] = biological target: Platelet-derived growth factor receptor alpha (Homo sapiens, UniProt P16234); assay: Inhibition of human PDGFRA (V575 to D1002 residues) expressed in mammalian expression system assessed as residual activity at 5 uM by KINOMEscan assay relative to control
[28] = biological target: Cyclin-dependent kinase 19 (Homo sapiens, UniProt Q9BWU1); assay: Inhibition of human CDK11 (M1 to N360 residues) expressed in bacterial expression system assessed as residual activity at 5 uM by KINOMEscan assay relative to control
[29] = biological target: Inhibitor of nuclear factor kappa-B kinase subunit beta (Homo sapiens, UniProt O14920); assay: Binding affinity to full length human IKKbeta (M1 to S756 residues) expressed in mammalian expression system by KINOMEscan assay

Serine/threonine-protein kinase PAK 4, sequence (O96013 whole entry, looked up, the tested form may be a part): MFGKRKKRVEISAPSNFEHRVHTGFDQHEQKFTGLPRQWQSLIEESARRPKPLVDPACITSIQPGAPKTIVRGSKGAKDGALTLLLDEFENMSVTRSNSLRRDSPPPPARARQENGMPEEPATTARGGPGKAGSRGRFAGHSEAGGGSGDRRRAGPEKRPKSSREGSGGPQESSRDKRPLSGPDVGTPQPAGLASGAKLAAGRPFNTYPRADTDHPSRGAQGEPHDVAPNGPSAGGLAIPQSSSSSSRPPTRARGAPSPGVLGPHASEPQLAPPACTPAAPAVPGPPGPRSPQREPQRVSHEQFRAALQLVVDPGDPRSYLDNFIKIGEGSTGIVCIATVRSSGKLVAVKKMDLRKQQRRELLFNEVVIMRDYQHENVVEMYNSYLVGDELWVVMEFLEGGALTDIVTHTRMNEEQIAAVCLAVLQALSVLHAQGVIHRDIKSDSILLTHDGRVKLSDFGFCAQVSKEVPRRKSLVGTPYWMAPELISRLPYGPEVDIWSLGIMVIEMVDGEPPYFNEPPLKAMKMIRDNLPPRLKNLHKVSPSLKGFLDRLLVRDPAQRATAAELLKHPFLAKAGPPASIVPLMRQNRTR
Atypical kinase COQ8A, mitochondrial, sequence (Q8NI60 163-647 limits assumed): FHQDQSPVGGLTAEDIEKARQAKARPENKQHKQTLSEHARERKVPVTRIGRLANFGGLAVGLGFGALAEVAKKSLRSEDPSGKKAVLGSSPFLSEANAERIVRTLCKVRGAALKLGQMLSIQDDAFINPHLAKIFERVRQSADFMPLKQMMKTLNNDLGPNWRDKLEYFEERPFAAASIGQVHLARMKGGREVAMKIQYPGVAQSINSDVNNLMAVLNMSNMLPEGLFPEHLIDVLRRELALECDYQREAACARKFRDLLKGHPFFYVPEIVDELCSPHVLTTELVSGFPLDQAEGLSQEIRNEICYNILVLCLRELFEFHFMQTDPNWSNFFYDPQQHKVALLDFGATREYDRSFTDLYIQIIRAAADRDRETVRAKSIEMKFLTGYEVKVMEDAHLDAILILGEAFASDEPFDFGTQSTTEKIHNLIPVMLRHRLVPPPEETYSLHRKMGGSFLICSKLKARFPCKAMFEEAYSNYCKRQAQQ
Proto-oncogene tyrosine-protein kinase receptor Ret, sequence (P07949 whole entry, the tested form may be a part): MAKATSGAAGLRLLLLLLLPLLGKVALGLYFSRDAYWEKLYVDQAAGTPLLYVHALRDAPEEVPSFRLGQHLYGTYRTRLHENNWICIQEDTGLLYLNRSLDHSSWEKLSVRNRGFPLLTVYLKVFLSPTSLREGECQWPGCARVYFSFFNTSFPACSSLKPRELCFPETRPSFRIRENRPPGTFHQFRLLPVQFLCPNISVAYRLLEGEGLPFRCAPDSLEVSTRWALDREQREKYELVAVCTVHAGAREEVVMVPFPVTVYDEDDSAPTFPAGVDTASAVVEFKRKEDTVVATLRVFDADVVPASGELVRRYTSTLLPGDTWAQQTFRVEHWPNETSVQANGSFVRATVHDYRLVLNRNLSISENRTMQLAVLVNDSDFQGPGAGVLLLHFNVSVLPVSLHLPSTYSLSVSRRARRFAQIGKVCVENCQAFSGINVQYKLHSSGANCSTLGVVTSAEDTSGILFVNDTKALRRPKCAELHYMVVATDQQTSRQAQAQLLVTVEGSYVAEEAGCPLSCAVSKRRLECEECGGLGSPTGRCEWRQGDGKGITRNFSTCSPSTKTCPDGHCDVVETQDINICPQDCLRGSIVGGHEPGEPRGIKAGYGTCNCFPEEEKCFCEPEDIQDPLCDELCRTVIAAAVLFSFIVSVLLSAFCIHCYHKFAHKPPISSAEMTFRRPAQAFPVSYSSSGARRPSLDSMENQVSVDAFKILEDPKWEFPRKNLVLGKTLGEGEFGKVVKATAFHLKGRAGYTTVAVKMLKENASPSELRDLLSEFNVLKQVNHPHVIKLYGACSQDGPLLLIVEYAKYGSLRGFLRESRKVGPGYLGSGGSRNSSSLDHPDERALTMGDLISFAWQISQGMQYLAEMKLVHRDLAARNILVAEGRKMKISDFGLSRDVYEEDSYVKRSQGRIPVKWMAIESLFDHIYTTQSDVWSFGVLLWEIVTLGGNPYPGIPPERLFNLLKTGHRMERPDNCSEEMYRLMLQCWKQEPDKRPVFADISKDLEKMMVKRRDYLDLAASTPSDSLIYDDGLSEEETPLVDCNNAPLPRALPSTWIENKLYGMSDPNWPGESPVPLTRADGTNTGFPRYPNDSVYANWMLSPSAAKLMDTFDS
Activin receptor type-1B (Homo sapiens), sequence (P36896 whole entry, the tested form may be a part): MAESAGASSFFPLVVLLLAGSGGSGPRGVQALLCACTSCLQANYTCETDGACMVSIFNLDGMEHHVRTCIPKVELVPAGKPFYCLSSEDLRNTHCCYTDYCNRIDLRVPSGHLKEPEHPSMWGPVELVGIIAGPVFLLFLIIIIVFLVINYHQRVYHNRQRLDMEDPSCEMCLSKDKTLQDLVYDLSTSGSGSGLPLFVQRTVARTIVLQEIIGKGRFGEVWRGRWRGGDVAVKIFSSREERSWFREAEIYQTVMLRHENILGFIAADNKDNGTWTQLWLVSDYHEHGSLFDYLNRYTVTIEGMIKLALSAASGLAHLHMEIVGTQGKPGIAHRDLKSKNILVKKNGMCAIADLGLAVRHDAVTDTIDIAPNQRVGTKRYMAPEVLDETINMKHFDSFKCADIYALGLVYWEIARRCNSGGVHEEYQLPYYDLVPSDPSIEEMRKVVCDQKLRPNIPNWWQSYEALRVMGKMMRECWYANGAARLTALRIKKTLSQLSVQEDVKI
Tyrosine-protein kinase BTK, sequence (Q06187 whole entry, the tested form may be a part): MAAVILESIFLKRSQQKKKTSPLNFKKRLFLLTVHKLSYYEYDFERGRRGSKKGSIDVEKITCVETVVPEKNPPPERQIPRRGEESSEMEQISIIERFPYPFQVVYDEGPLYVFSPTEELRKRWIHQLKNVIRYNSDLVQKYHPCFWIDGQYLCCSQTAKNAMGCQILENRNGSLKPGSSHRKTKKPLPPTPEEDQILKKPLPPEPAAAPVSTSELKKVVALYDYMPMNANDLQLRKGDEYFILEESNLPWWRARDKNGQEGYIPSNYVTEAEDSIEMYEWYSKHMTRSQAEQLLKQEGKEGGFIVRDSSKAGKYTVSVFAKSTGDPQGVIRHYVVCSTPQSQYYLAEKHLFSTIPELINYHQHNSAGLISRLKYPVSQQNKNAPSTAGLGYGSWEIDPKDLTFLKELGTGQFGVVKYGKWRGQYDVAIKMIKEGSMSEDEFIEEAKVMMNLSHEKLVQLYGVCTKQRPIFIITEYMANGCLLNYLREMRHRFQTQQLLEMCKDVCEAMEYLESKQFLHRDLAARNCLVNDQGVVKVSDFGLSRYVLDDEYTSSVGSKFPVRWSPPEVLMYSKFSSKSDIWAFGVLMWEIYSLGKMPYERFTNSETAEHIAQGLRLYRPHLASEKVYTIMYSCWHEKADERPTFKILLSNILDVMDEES
MAP kinase-interacting serine/threonine-protein kinase 1, sequence (Q9BUB5 whole entry, the tested form may be a part): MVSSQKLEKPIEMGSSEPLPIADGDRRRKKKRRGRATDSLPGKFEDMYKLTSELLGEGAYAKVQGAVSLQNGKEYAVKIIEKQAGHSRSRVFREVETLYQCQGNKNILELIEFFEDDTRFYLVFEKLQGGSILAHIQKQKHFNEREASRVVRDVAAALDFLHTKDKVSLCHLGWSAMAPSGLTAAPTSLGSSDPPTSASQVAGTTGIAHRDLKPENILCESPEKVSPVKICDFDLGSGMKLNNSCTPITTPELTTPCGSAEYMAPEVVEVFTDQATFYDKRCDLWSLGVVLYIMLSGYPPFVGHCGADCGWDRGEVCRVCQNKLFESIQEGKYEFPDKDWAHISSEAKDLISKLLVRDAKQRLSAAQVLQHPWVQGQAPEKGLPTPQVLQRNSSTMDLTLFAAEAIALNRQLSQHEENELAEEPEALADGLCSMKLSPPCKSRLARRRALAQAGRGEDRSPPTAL

In the case of `CC(C)CN(C(=O)c1cccnc1)c1c2ccccc2c(=O)n2c1[nH]c1ccccc12`, the Activity [1] is reported as 92%, the Activity [2] is reported as 89% and the Kd [3] is reported as ≥ 5 µM. The Kd [4] was ≥ 5 µM, the Activity [5] was 82% and the Kd [6] was ≥ 5 µM. For the same compound, the Activity [7] was 21.52%, the GI50 at 48 h [8] was > 200 µM and the Activity [9] was 2.7%. For the same compound, the Activity [10] was “Dose-dependent effect”, the Kd [11] was ≥ 5 µM and the Activity [12] was 46.19%. For the same compound, the Kd [13] was ≥ 5 µM, the Activity [14] was 91% and the Activity [15] was “Dose-dependent effect”. It also gave an Activity [16] of 100%, an Activity [17] of 74% and an Activity [18] of 88%. For the same compound, the Activity [19] was 85%, the Activity [20] was 100% and the Activity [21] was 100%. For the same compound, the Activity [22] was 100%, the Activity [23] was 0.7% and the Activity [24] was 98%. The Activity [25] was “Dose-dependent effect”, the Kd [26] was ≥ 5 µM and the Activity [27] was 100%. The Activity [28] was 77% and the Kd [29] was ≥ 5 µM.

From ChEMBL document CHEMBL4229410, “Facile construction of fused benzimidazole-isoquinolinones that induce cell-cycle arrest and apoptosis in colorectal cancer cells” (Bioorg Med Chem, 2018)
